Laboratory results taken from ChEMBL document CHEMBL4396869, “Design and Synthesis of Selective Phosphodiesterase 4D (PDE4D) Allosteric Inhibitors for the Treatment of Fragile X Syndrome and Other Brain Disorders” (J Med Chem, 2019).
Activity calls are given as the source filed them. The rule behind the calls is not given here.

Experiments:
[1] = tested on: Mus musculus; test: Memory enhancement effect in ICR mouse assessed as improvement in novel object discrimination at 0.3 to 30 mg/kg, po administered via gavage measured for 5 mins by open field test; type: functional, organism-based
Summary of the method: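 Male ICR mice (25–30 g), dosed by oral gavage in 5% DMSO, 5% Solutol in PBS. Three phases in an open field box: 10 min habituation on day 1, 5 min training with identical objects on day 2, 5 min test with familiar and novel objects on day 3 (24 h delay). Exploration times recorded; discrimination index d2 = (b − a)/(a + b).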

[2] = Stability in dog liver microsomes assessed as parent compound remaining at 1 uM measured after 30 mins by LC-MS/MS analysis; type: ADME, Canis lupus familiaris, Microsome; conditions: read-out: Stability
Summary of the method: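 Liver microsome stability run by a contract lab using standard protocols. Parent compound remaining measured after 30 min incubation.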

[3] = Protein binding in human plasma; type: ADME, cell-free; conditions: read-out: PPB
[4] = Protein binding in dog plasma; type: ADME, cell-free, Canis lupus familiaris; conditions: read-out: PPB
[5] = Protein binding in rat plasma; type: ADME, cell-free; conditions: read-out: PPB
[6] = Protein binding in mouse plasma; type: ADME, cell-free; conditions: read-out: PPB
[7] = target: Cytochrome P450 3A4 (Homo sapiens, UniProt P08684); test: Inhibition of CYP3A4 (unknown origin) by fluorescence-based assay; type: ADME
Sequence of Cytochrome P450 3A4 (P08684 whole entry): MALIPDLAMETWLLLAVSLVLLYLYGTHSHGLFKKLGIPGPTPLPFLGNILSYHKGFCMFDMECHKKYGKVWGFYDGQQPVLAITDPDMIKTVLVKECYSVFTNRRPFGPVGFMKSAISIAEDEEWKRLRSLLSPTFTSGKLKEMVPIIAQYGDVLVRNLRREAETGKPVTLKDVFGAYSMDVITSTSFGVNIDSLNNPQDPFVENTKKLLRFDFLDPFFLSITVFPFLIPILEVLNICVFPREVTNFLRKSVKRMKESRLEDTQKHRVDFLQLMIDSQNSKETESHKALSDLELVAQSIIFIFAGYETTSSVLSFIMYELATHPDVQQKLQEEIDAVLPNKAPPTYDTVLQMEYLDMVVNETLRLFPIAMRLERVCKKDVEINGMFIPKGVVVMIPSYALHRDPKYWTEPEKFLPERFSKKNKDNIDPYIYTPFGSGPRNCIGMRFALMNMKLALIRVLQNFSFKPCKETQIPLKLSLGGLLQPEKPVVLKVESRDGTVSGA
Summary of the method: (§1)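 CYP inhibition run with a fluorescent substrate by a contract laboratory under standard protocols; IC50 reported.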

[8] = target: Cytochrome P450 2C19 (Homo sapiens, UniProt P33261); test: Inhibition of […] (unknown origin) by fluorescence-based assay; type: ADME; summary of the method: as §1
[9] = target: Cytochrome P450 2D6 (Homo sapiens, UniProt P10635); test: Inhibition of CYP2D6 (unknown origin) by fluorescence-based assay; type: ADME; summary of the method: as §1
Sequence of Cytochrome P450 2D6 (P10635 whole entry): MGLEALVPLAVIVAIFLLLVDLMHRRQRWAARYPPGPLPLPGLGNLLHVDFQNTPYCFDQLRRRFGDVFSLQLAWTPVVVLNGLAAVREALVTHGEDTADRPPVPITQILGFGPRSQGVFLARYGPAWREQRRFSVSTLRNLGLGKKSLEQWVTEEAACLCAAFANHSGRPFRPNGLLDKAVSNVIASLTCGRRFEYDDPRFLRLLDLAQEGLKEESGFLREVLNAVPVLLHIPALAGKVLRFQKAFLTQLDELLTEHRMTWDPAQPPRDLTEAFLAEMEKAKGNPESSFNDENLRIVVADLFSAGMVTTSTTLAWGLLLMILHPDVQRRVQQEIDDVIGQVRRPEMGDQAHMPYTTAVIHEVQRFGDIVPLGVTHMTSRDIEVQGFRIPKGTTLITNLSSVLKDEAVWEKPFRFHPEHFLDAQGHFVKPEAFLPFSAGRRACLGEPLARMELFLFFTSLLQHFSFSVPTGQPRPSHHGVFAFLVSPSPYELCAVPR

[10] = (§2) Inhibition of recombinant human His6-tagged PDE4D7 UCR1 S129D mutant expressed in baculovirus infected Sf9 insect cells using cAMP as substrate preincubated for 5 to 10 mins followed by substrate addition and measured for 10 mins by yeast myokinase/pyruvate kinase/lactate dehydrogenase-coupled fluorescence assay relative to control
[11] = target: T1, 3',5'-cyclic-AMP phosphodiesterase 4D (Homo sapiens, UniProt Q08499); test: as §2, with “PDE4D2” for “PDE4D7 UCR1 S129D mutant”; conditions: sf9, 10 min
T1 sequence (Q08499 whole entry): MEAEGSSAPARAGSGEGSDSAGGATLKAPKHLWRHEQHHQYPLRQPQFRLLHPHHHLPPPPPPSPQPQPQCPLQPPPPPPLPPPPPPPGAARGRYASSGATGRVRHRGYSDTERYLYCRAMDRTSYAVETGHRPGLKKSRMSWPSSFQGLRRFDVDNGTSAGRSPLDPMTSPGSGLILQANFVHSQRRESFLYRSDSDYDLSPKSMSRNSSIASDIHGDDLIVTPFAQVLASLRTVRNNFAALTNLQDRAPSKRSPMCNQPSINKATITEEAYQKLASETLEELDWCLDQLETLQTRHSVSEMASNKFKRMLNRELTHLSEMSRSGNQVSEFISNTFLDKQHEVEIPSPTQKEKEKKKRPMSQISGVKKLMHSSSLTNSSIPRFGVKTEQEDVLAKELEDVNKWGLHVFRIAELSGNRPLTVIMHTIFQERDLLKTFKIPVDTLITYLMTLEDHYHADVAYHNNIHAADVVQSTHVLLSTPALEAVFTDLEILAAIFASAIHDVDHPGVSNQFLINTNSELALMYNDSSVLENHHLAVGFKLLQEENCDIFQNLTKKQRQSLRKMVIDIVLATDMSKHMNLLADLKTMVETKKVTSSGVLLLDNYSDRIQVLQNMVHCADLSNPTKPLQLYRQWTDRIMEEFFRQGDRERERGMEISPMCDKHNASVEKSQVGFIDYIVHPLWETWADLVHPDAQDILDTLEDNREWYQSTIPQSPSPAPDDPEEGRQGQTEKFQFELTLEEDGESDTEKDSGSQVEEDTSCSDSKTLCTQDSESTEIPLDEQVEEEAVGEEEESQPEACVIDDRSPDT

[12] = target: Voltage-gated inwardly rectifying potassium channel KCNH2 (Homo sapiens, UniProt Q12809); test: Inhibition of human ERG
[13] = Half life in C57Bl6 mouse; type: ADME; conditions: in vivo
[14] = as §2, with “PDE4D UCR2 deletion” for “PDE4D7 UCR1 S129D”, “mutant catalytic domain” for “mutant”
[15] = Oral bioavailability in dog; type: ADME, organism-based, Canis lupus familiaris; conditions: in vivo
[16] = Toxicity in rat assessed as inappetence at 100 mg/kg, po; type: organism-based; conditions: in vivo
[17] = Toxicity in rat assessed as weight loss at 100 mg/kg, po; type: organism-based; conditions: in vivo
[18] = Vascular toxicity in dog measured for 90 days; design: species or system Canis lupus familiaris; conditions: in vivo, 2160 h
[19] = Vascular toxicity in rat during 28 days study by microscopic analysis; conditions: in vivo, 672 h
[20] = tested on: Mustela putorius furo; test: Induction of emesis in ferret up to 30 mg/kg, po; type: organism-based; conditions: in vivo
[21] = target: Dual specificity calcium/calmodulin-dependent 3',5'-cyclic nucleotide phosphodiesterase 1A (Homo sapiens, UniProt P54750); test: Inhibition of recombinant human full length N-terminal GST-tagged PDE1A5 expressed in baculovirus infected Sf9 insect cells using FAM-cAMP as substrate measured after 1 hr by fluorescence assay; conditions: sf9, 1 h
[22] = target: Dual specificity calcium/calmodulin-dependent 3',5'-cyclic nucleotide phosphodiesterase 1B (Homo sapiens, UniProt Q01064); test: Inhibition of recombinant human full length N-terminal GST-tagged PDE1B expressed in baculovirus infected Sf9 insect cells using FAM-cAMP as substrate measured after 1 hr by fluorescence assay; conditions: sf9, 1 h
[23] = target: Dual specificity calcium/calmodulin-dependent 3',5'-cyclic nucleotide phosphodiesterase 1C (Homo sapiens, UniProt Q14123); test: Inhibition of recombinant human N-terminal GST-tagged PDE1C (2 to 634 residues) expressed in baculovirus infected Sf9 insect cells using FAM-cAMP as substrate measured after 1 hr by fluorescence assay; conditions: sf9, 1 h
[24] = target: cGMP-inhibited 3',5'-cyclic phosphodiesterase 3B (Homo sapiens, UniProt Q13370); test: Inhibition of recombinant N-terminal GST-tagged human PDE3B (592-end residues) expressed in baculovirus infected Sf9 cells using FAM-cAMP as substrate incubated for 60 mins by fluorescence assay; conditions: sf9, 1 h
Sequence of cGMP-inhibited 3',5'-cyclic phosphodiesterase 3B (Q13370 whole entry, the tested form may be a part): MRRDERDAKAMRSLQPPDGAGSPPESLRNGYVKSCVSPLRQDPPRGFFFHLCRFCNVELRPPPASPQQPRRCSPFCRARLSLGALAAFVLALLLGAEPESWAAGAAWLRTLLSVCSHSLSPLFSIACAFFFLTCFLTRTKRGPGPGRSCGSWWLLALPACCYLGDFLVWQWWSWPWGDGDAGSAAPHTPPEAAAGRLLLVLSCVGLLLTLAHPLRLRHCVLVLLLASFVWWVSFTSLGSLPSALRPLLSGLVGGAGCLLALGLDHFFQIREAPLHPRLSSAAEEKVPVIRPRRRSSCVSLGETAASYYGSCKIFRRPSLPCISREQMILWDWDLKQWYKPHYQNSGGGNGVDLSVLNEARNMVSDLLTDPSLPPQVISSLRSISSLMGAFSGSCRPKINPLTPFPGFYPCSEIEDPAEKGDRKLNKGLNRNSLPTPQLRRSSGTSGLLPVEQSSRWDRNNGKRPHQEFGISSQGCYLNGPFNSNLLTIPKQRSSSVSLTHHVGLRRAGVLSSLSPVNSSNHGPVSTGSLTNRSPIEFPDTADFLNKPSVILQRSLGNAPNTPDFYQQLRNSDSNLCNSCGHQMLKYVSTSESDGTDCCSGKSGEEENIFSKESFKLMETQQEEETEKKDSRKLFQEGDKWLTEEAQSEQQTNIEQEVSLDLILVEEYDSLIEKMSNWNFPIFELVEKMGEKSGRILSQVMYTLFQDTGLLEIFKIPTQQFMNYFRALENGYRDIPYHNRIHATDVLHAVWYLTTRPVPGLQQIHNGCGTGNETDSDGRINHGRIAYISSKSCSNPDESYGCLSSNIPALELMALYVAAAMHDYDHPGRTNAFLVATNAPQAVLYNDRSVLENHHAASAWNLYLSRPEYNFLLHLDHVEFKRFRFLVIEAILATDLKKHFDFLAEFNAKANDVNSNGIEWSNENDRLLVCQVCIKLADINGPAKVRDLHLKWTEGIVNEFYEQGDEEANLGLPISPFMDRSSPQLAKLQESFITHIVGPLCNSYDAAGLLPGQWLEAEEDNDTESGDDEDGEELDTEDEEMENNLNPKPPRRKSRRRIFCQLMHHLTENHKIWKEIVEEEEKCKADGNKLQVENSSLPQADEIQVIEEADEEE

[25] = target: T2, 3',5'-cyclic-AMP phosphodiesterase 4A (Homo sapiens, UniProt P27815); test: Inhibition of recombinant N-terminal GST-tagged human PDE4A10 (2 to 825 residues) expressed in baculovirus infected Sf9 cells using FAM-cAMP as substrate incubated for 60 mins by fluorescence assay; conditions: sf9, 1 h
T2 sequence (P27815 whole entry, the tested form may be a part): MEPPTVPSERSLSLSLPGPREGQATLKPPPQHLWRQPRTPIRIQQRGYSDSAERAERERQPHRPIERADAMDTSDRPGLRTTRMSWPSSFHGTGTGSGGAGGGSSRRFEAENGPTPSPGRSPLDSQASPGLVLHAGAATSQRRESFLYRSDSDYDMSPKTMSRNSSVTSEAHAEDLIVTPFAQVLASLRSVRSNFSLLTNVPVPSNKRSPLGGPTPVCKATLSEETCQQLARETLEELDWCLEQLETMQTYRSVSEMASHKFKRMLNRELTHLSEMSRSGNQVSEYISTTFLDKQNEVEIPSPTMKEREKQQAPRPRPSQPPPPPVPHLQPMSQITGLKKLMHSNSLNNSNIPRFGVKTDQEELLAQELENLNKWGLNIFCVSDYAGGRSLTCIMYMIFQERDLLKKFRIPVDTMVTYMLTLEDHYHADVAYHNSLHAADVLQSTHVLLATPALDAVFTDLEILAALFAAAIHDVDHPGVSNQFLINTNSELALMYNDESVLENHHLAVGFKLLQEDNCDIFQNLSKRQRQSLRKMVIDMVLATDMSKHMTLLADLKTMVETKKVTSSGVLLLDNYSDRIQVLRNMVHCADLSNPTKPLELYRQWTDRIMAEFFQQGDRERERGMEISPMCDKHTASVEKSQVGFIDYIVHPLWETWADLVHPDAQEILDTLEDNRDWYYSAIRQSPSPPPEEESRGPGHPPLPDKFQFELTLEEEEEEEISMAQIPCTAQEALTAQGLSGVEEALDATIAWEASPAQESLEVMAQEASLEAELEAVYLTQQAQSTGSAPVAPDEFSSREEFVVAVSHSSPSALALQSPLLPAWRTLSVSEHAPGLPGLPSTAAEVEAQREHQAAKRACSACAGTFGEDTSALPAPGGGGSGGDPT

[26] = target: T2, 3',5'-cyclic-AMP phosphodiesterase 4A; test: Inhibition of recombinant N-terminal GST tagged human PDE4A4B (2 to end residues) expressed in Sf9 cells using FAM-cAMP as substrate incubated for 60 mins by fluorescence assay; conditions: sf9, 1 h
[27] = target: 3',5'-cyclic-AMP phosphodiesterase 4B (Homo sapiens, UniProt Q07343); test: Inhibition of recombinant N-terminal GST-tagged/C-terminal His-tagged full length human PDE4B2 expressed in baculovirus infected Sf9 cells using FAM-cAMP as substrate incubated for 60 mins by fluorescence assay; conditions: sf9, 1 h
[28] = target: 3',5'-cyclic-AMP phosphodiesterase 4C (Homo sapiens, UniProt Q08493); test: Inhibition of recombinant human full length N-terminal GST-tagged PDE4C1 expressed in baculovirus infected Sf9 cells using FAM-cAMP as substrate incubated for 60 mins by fluorescence assay; conditions: sf9, 1 h
[29] = target: T1, 3',5'-cyclic-AMP phosphodiesterase 4D; test: Inhibition of recombinant human N-terminal GST-tagged PDE4D2 (2 to 507 residues) expressed in baculovirus infected Sf9 cells using FAM-cAMP as substrate incubated for 60 mins by fluorescence assay; conditions: sf9, 1 h
[30] = target: T1, 3',5'-cyclic-AMP phosphodiesterase 4D; test: Inhibition of recombinant human full length N-terminal GST-tagged PDE4D3 expressed in baculovirus infected Sf9 cells using FAM-cAMP as substrate incubated for 60 mins by fluorescence assay; conditions: sf9, 1 h
[31] = target: 3',5'-cyclic-AMP phosphodiesterase 7B (Homo sapiens, UniProt Q9NP56); test: Inhibition of recombinant human N-terminal GST-tagged/C-terminal His-tagged PDE7B (109 to end residues) expressed in baculovirus infected Sf9 cells using FAM-cAMP as substrate incubated for 60 mins by fluorescence assay; conditions: sf9, 1 h
[32] = target: High affinity cAMP-specific and IBMX-insensitive 3',5'-cyclic phosphodiesterase 8A (Homo sapiens, UniProt O60658); test: Inhibition of recombinant human full length N-terminal GST-tagged PDE8A1 expressed in baculovirus infected Sf9 cells using FAM-cAMP as substrate incubated for 60 mins by fluorescence assay; conditions: sf9, 1 h
[33] = target: cAMP and cAMP-inhibited cGMP 3',5'-cyclic phosphodiesterase 10A (Homo sapiens, UniProt Q9Y233); test: Inhibition of recombinant human full length N-terminal GST-tagged PDE10A2 expressed in baculovirus infected Sf9 cells using FAM-cAMP as substrate incubated for 60 mins by fluorescence assay; conditions: sf9, 1 h
Sequence of cAMP and cAMP-inhibited cGMP 3',5'-cyclic phosphodiesterase 10A (Q9Y233 whole entry): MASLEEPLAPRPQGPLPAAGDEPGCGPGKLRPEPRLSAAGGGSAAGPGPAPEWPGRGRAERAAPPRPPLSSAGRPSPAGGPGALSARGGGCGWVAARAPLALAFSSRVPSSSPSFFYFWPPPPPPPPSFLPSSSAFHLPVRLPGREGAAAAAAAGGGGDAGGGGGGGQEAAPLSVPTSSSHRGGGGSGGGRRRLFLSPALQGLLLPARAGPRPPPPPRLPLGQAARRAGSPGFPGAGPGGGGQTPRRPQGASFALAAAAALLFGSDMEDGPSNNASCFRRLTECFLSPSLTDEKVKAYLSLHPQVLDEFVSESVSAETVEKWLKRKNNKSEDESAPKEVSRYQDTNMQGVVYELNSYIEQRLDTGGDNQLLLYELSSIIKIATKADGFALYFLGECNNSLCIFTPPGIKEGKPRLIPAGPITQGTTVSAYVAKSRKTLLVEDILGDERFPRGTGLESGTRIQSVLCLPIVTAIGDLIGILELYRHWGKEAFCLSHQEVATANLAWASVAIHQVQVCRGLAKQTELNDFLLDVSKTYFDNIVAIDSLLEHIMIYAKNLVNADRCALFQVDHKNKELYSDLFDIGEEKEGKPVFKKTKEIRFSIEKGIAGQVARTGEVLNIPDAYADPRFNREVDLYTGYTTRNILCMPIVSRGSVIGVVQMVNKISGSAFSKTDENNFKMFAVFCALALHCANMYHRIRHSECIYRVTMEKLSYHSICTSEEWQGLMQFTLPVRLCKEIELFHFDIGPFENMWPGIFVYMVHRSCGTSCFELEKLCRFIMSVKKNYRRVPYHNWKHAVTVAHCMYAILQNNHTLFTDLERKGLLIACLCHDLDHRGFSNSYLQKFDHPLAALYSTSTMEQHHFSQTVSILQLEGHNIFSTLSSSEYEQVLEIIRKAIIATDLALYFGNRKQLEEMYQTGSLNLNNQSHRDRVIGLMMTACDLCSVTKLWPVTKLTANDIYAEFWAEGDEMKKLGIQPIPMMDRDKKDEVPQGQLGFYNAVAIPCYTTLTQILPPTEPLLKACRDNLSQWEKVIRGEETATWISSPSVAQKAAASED

[34] = target: Dual 3',5'-cyclic-AMP and -GMP phosphodiesterase 11A (Homo sapiens, UniProt Q9HCR9); test: Inhibition of recombinant human full length N-terminal GST-tagged PDE11A expressed in baculovirus infected Sf9 cells using FAM-cAMP as substrate incubated for 60 mins by fluorescence assay; conditions: sf9, 1 h

O=C(O)Cc1ccc(Cc2cc(-c3cccc(Cl)c3)nc(C(F)(F)F)c2)cc1 [ZATOLMILAST]
Activity [1]: Active
remaining at 0.5 h, 1 µM [2]: 88 to 100%
fraction unbound [3]: 0.002 to 0.005
fraction unbound [4]: 0.002 to 0.005
fraction unbound [5]: 0.002 to 0.005
fraction unbound [6]: 0.002 to 0.005
IC50 [7]: 15 µM
IC50 [8]: 43 µM
IC50 [9]: > 100 µM
Imax [10]: 90.2%
inhibition (INH) [11]: Not Active
IC50 [12]: > 10 µM
half-life [13]: 10 to 12 h
inhibition [14]: inactive
bioavailability [15]: 80 to 100%
Activity [16]: Toxic
Activity [17]: Toxic
Activity [18]: Non-Toxic
Activity [19]: Non-Toxic
Activity [20]: Non-Toxic
inhibition (INH) [21]: Not Active
inhibition (INH) [22]: Not Active
inhibition (INH) [23]: Not Active
inhibition (INH) [24]: Not Active
inhibition (INH) [25]: Not Active
inhibition (INH) [26]: Not Active
inhibition (INH) [27]: Not Active
inhibition (INH) [28]: Not Active
inhibition (INH) [29]: Not Active
inhibition (INH) [30]: Not Active
inhibition (INH) [31]: Not Active
inhibition (INH) [32]: Not Active
inhibition (INH) [33]: Not Active
inhibition (INH) [34]: Not Active
